# From ChEMBL document CHEMBL2176867, “Design, synthesis, and biological evaluation of novel deguelin-based heat shock protein 90 (HSP90) inhibitors targeting proliferation and angiogenesis” (J Med Chem, 2012)
# The source made the active and inactive calls. The calls are words filed in the database; no cut-off is given here.
# What was measured:
# [1] = Cytotoxicity against human H1299 cells after 3 days by MTS assay; assay type: functional, cell-based; conditions: NCI-H1299, 72 h
# Procedure, shortened: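 H1299 NSCLC cells seeded at 5 × 10³ cells/well, treated next day with graded concentrations (0.1% DMSO as dilution control); proliferation read by MTS after 3 days; at least three replicate wells; IC50 taken as mean of triplicate experiments.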
# Danio rerio [2] = species: Danio rerio; assay: Antiangiogenic activity in transgenic zebrafish at 0.05 to 1.25 uM up to 72 hrs; assay type: functional, organism-based
# Procedure, shortened: (§1)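 Tg(fli:EGFP)^y1 embryos, treated with 1-phenyl-2-thiourea at 12 hpf to block pigmentation, placed in Danieau's solution ± test agents (50, 250, 1250 nM) at 24 hpf; solution washed out at 48 hpf; subintestinal vessels imaged in 72 hpf larvae against DMSO control.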
# [3] = target: Heat shock protein HSP 90-beta (Homo sapiens) (UniProt P08238); assay: Inhibition of HSP90 in human H1299 cells assessed as reduction of HIF1alpha level treated for 72 hrs followed by incubated for 12 hrs under hypoxia condition by Western blot analysis; assay type: cell-based
# Procedure, shortened: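 H1299 cells left untreated or exposed to test agents at each concentration for 72 h, then held under hypoxia (1% O₂) for 12 h; lysates immunoblotted with monoclonal anti-HIF-1α antibody.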
# Danio rerio [4] = species: Danio rerio; assay: Toxicity in transgenic zebrafish embryos assessed as effect on growth at 50 nM to 1.25 uM after 74 hrs; assay type: organism-based; conditions: in vivo, 0.05 µM
# Procedure, shortened: (§2)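 Zebrafish embryos exposed from 24 hpf to 50 nM–1.25 μM in Danieau's solution (pigmentation blocked with 1-phenyl-2-thiourea at 12 hpf); solution washed out at 48 hpf, then scored for viability and gross morphological abnormalities.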
# Danio rerio [5] = species: Danio rerio; assay: Antiangiogenic activity in transgenic zebrafish embryos
# Danio rerio [6] = species: Danio rerio; assay: Toxicity in transgenic zebrafish embryos assessed as developmental deffect at 10 uM after 24 hrs; assay type: organism-based; conditions: in vivo
# Danio rerio [7] = species: Danio rerio; assay: Toxicity in transgenic zebrafish embryos assessed as developmental deffect at 50 nM to 1.25 uM after 24 hrs; assay type: organism-based; conditions: in vivo, 0.05 µM; procedure, shortened: as §2
# [8] = target: Heat shock protein HSP 90-beta (Homo sapiens) (UniProt P08238); assay: Inhibition of HSP90 binding to HIF1alpha in human H1299 cells at 12.5 uM after 30 mins by immunoprecipitation and immunoblotting analysis in presence of ATP; assay type: cell-based; conditions: 1.25 uM, in the assay text read “1.25 uM” for “12.5 uM”
# Procedure, shortened: (§3)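 Cell-free format: lysates of H1299 cells pretreated with 100 μM CoCl₂ for 5 h, incubated with compound at 1.25 μM, with or without 20 mM ATP, 30 min at 37 °C. HIF-1α immunoprecipitated (antibody overnight, 4 °C; protein G-agarose 2 h, 4 °C), resolved on 6% SDS-PAGE, blotted for HSP90.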
# Danio rerio [9] = species: Danio rerio; assay: Antiangiogenic activity in transgenic zebrafish assessed as depletion of subintestinal veins after 72 hrs; assay type: functional, organism-based; procedure, shortened: as §1
# Danio rerio [10] = species: Danio rerio; assay: Toxicity in transgenic zebrafish embryos assessed as effect on viability at 50 nM to 1.25 uM after 74 hrs; assay type: organism-based; conditions: in vivo, 0.05 µM; procedure, shortened: as §2
# [11] = target: Heat shock protein HSP 90-beta (Homo sapiens) (UniProt P08238); assay: Inhibition of HSP90 binding to HIF1alpha in human H1299 cells at 12.5 uM after 30 mins by immunoprecipitation and immunoblotting analysis; assay type: cell-based; conditions: 1.25 uM, in the assay text read “1.25 uM” for “12.5 uM”; procedure, shortened: as §3
# Danio rerio [12] = species: Danio rerio; assay: Toxicity in transgenic zebrafish embryos assessed as effect on viability after 24 hrs; assay type: organism-based; conditions: in vivo
# Procedure, shortened: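 Tg(fli:EGFP)y1 zebrafish embryos, with pigment suppressed by 1-phenyl-2-thiourea from 12 hpf, were placed at 24 hpf in Danieau's solution with or without compound (50 nM to 1.25 μM). The solution was washed out at 48 hpf, and embryos were examined for viability and gross morphological abnormalities, with DMSO as the control.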
# Danio rerio [13] = species: Danio rerio; assay: Toxicity in transgenic zebrafish embryos assessed as developmental deffect at 50 nM to 10 uM after 24 hrs; assay type: organism-based; conditions: in vivo, 0.05 µM
# Procedure, shortened: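 Tg(fli:EGFP)y1 zebrafish embryos were exposed dose-dependently from 50% epiboly (5.3 hpf) across 50 nM to 10 μM, then scored for developmental defects. Pigmentation was blocked with 1-phenyl-2-thiourea at 12 hpf, and compounds were given in Danieau's solution, with DMSO as the negative control.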
# Danio rerio [14] = species: Danio rerio; assay: Antiangiogenic activity in transgenic zebrafish at 50 nM up to 72 hrs; assay type: functional, organism-based; procedure, shortened: as §1
# Danio rerio [15] = species: Danio rerio; assay: Antiangiogenic activity in transgenic zebrafish assessed as depletion of subintestinal veins at 50 nM to 1250 nM after 72 hrs; assay type: functional, organism-based; procedure, shortened: as §1
# Sequence of Heat shock protein HSP 90-beta (Homo sapiens) (P08238 whole entry): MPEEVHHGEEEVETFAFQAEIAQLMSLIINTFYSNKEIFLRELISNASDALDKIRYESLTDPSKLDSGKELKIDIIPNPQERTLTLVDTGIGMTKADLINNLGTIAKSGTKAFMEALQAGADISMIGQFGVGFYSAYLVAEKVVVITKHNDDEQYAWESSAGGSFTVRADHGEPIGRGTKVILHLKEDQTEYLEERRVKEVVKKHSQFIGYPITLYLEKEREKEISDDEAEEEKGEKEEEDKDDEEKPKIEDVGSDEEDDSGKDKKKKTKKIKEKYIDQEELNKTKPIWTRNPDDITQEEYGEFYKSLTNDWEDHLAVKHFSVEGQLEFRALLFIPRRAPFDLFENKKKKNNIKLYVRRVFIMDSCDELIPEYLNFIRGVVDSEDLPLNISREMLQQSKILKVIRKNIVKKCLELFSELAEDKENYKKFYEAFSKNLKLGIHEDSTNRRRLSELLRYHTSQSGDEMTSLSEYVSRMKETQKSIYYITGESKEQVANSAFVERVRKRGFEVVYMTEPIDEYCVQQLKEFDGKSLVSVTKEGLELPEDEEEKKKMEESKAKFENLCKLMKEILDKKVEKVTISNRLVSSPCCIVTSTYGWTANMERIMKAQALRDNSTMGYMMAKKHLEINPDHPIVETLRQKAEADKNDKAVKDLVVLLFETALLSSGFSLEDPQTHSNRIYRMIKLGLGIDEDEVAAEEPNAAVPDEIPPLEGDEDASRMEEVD
SMILES,IC50 [1] [µM],further results
COc1cc2c(cc1OC)C1=Cc3ccc4c(c3O[C@@H]1CO2)C=CC(C)(C)O4,> 500,–
COc1ccc(C(C)(C)C(=O)c2ccc3c(c2OC)C=CC(C)(C)O3)cc1OC,3.2,–
"COc1cc2c(cc1OC)[C@@H]1C(=O)c3ccc(OC)c(CC=C(C)C)c3O[C@@H]1CO2 [ROTENONIC ACID, METHYL ETHER]",5.2,–
COc1cc2c(cc1OC)[C@@H]1C(=O)c3ccc(O)c(CC=C(C)C)c3O[C@@H]1CO2 [ROTENONIC ACID],9.8,–
COc1ccc(C2COc3c(ccc4c3C=CC(C)(C)O4)C2=O)cc1OC (racemic),4.5,–
COc1cc2c(cc1OC)[C@@H]1Cc3ccc4c(c3O[C@@H]1CO2)C=CC(C)(C)O4,4.2,–
COc1cc2c(cc1OC)[C@@H]1[C@H](OCc3ccccc3)c3ccc4c(c3O[C@@H]1CO2)C=CC(C)(C)O4,> 500,–
CCO[C@@H]1c2ccc3c(c2O[C@@H]2COc4cc(OC)c(OC)cc4[C@H]12)C=CC(C)(C)O3,9.8,–
COc1cc2c(cc1O)OC[C@H]1Oc3c(ccc4c3C=CC(C)(C)O4)C(=O)[C@@H]21,0.87,–
COc1cc2c(cc1OC)[C@@H]1[C@H](O)c3ccc4c(c3O[C@@H]1CO2)C=CC(C)(C)O4,0.01,Activity (Danio rerio [2]): inactive; inhibition [3]: Active
COc1cc2c(cc1OC)[C@@H]1/C(=N/O)c3ccc4c(c3O[C@@H]1CO2)C=CC(C)(C)O4,0.3,–
COc1ccc(C2(C(=O)c3ccc4c(c3OC)C=CC(C)(C)O4)CC2)cc1OC,102,–
COc1cc2c(cc1O)[C@@H]1C(=O)c3ccc4c(c3O[C@@H]1CO2)C=CC(C)(C)O4,0.97,–
COc1ccc(C(C)C(=O)c2ccc3c(c2OC)C=CC(C)(C)O3)cc1OC (racemic),0.73,–
COc1cc2c(cc1OC)[C@@H]1C(=O)c3ccc4c(c3O[C@@H]1CO2)C(O)C(O)C(C)(C)O4 (some centres undefined),> 500,–
COc1cc2c(cc1OC)[C@@H]1C(=O)c3ccc(OC(C)=O)c(CC=C(C)C)c3O[C@@H]1CO2,> 500,–
COc1cc2c(cc1OC)C(C(=O)c1ccc3c(c1)C=CC(C)(C)O3)CCO2 (racemic),3.8,–

SMILES,IC50 [1] [µM],further results
CO/N=C1\c2ccc3c(c2O[C@@H]2COc4cc(OC)c(OC)cc4[C@H]12)C=CC(C)(C)O3,4.3,–
COc1cc2c(cc1OC)[C@@H]1[C@H](OC(C)=O)c3ccc4c(c3O[C@@H]1CO2)C=CC(C)(C)O4,0.68,–
COc1ccc(CC(=O)c2ccc3c(c2OC)C=CC(C)(C)O3)cc1OC,0.14,Activity (Danio rerio [4]): Non-toxic; Activity (Danio rerio [5]): Dose-dependent effect; Activity (Danio rerio [6]): Toxic; Activity (Danio rerio [7]): Non-toxic; inhibition [3]: Active; inhibition [8]: inactive; Activity (Danio rerio [9]): Dose-dependent effect; Activity (Danio rerio [10]): Non-toxic; inhibition [11]: Active
COc1cc2c(cc1OC)[C@@H]1[C@H](OC)c3ccc4c(c3O[C@@H]1CO2)C=CC(C)(C)O4,4.1,–
C=CCOc1ccc2c(c1CC=C(C)C)O[C@@H]1COc3cc(OC)c(OC)cc3[C@@H]1C2=O,> 500,–
COc1cc2c(cc1OC)[C@@H]1C(=O)c3ccc4c(c3O[C@@H]1CO2)C=CC(C)(C)O4 [DEGUELIN],0.11,Activity (Danio rerio [12]): Dose-dependent effect; Activity (Danio rerio [13]): Toxic; Activity (Danio rerio [14]): inactive
COc1cc2c(cc1OC)-c1c(oc3c4c(ccc3c1=O)OC(C)(C)C=C4)CO2 [DEHYDRODEGUELIN],> 500,–
COc1cc2c(cc1OC)[C@@H]1C(=O)c3ccc4c(c3O[C@@H]1CO2)CCC(C)(C)O4,0.14,–
COc1cc2c(cc1OC)[C@@H]1/C(=N/OCc3ccccc3)c3ccc4c(c3O[C@@H]1CO2)C=CC(C)(C)O4,> 500,–
COc1ccc([C@H](C)C(=O)c2ccc3c(c2OC)C=CC(C)(C)O3)cc1OC,0.49,Activity (Danio rerio [4]): Non-toxic; Activity (Danio rerio [5]): Dose-dependent effect; Activity (Danio rerio [6]): Toxic; Activity (Danio rerio [7]): Non-toxic; inhibition [3]: Active; Activity (Danio rerio [15]): Active; inhibition [8]: inactive; Activity (Danio rerio [10]): Non-toxic; inhibition [11]: Active
COc1ccc(CC(=O)c2ccc3c(c2)C=CC(C)(C)O3)cc1OC,1,–
COc1cc2c(cc1OC)[C@@H]1C(=O)c3ccc(OCc4ccccc4)c(CC=C(C)C)c3O[C@@H]1CO2,> 500,–
COc1cc2c(cc1OC)[C@@H]1[C@H](OC(N)=O)c3ccc4c(c3O[C@@H]1CO2)C=CC(C)(C)O4,0.11,Activity (Danio rerio [2]): inactive; inhibition [3]: Active
CC1(C)C=Cc2c(ccc3c2O[C@@H]2COc4cc(O)c(O)cc4[C@@H]2C3=O)O1,10.1,–
CCCO[C@@H]1c2ccc3c(c2O[C@@H]2COc4cc(OC)c(OC)cc4[C@H]12)C=CC(C)(C)O3,10.5,–
COc1ccc([C@@H](C)C(=O)c2ccc3c(c2OC)C=CC(C)(C)O3)cc1OC,1.3,Activity (Danio rerio [4]): Non-toxic; Activity (Danio rerio [5]): Dose-dependent effect; Activity (Danio rerio [6]): Toxic; Activity (Danio rerio [7]): Non-toxic; inhibition [3]: Active; Activity (Danio rerio [10]): Non-toxic
